Assay results: ChEMBL document CHEMBL1140046, “Novel and potent inhibitors of 5-lipoxygenase product synthesis based on the structure of pirinixic acid” (J Med Chem, 2008)
Activity calls are given as the source filed them. The rule behind the calls is not given here.

What was measured:
[1] = biological target: T1, Polyunsaturated fatty acid 5-lipoxygenase (Homo sapiens) (UniProt P09917); assay: Inhibition of 5-lipoxygenase in human intact polymorphonuclear leukocytes assessed as suppression of A23187-induced product formation at 1 uM; parameters: scale not given: the % may be the effect or the level left
T1 sequence (whole entry): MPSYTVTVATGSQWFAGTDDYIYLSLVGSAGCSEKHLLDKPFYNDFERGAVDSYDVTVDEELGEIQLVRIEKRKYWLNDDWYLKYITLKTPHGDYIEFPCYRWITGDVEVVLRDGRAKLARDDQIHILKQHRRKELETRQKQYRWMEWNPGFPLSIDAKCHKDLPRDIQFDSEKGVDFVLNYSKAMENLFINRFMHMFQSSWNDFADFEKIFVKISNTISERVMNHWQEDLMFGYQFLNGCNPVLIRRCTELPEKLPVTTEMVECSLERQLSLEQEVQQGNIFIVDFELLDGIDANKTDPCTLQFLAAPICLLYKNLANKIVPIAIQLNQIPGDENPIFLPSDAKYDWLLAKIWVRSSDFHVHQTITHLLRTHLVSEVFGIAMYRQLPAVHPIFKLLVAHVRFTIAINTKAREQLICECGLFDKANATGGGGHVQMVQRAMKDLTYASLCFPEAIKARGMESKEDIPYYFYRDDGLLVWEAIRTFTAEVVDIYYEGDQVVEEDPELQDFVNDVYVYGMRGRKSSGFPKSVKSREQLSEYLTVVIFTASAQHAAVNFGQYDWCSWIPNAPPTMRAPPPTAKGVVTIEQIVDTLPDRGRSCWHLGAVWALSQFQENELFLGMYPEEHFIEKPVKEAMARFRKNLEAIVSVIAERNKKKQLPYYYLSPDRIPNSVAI
Outline: (§1)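 Human PMNL were isolated from donor venous blood by dextran sedimentation, Nycoprep centrifugation and hypotonic lysis. 5 × 10^6 cells in 1 mL PBS pH 7.4 with 1 mg/mL glucose and 1 mM CaCl2 were preincubated 15 min at RT. Stimulation was with 2.5 µM A23187 plus 20 µM AA for 10 min at 37 °C. Methanol stop, PGB1 internal standard, HPLC of LTB4, its all-trans isomers and 5-H(P)ETE.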

[2] = biological target: T1, Polyunsaturated fatty acid 5-lipoxygenase (Homo sapiens); assay: Inhibition of 5-lipoxygenase in human intact polymorphonuclear leukocytes assessed as suppression of A23187-induced product formation at 10 uM; parameters: scale not given: the % may be the effect or the level left; outline: as §1
[3] = biological target: T2, Polyunsaturated fatty acid 5-lipoxygenase (Homo sapiens, UniProt P09917); assay: Inhibition of 5-lipoxygenase in human intact polymorphonuclear leukocytes assessed as suppression of A23187-induced product formation
T2 sequence (P09917 whole entry): T1 sequence (whole entry)
Outline: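 Same PMNL assay: 15 min RT preincubation, then 2.5 µM A23187 plus 20 µM exogenous AA for 10 min at 37 °C. HPLC read-out as ng 5-LO products per 10^6 cells. IC50 approximated by linear interpolation around 50% activity from 4-5 concentrations; mean ± SE, n = 3-5.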

[4] = biological target: T1, Polyunsaturated fatty acid 5-lipoxygenase (Homo sapiens); assay: Inhibition of human recombinant 5-lipoxygenase expressed in Escherichia coli MV1190 assessed as suppression of CaCl2/arachidonic acid-induced product formation at 30 uM; parameters: scale not given: the % may be the effect or the level left
[5] = biological target: T1, Polyunsaturated fatty acid 5-lipoxygenase (Homo sapiens); assay: Inhibition of human recombinant 5-lipoxygenase expressed in Escherichia coli MV1190 assessed as suppression of CaCl2/arachidonic acid-induced product formation at 1 uM; parameters: scale not given: the % may be the effect or the level left
[6] = biological target: T2, Polyunsaturated fatty acid 5-lipoxygenase; assay: Inhibition of human recombinant 5-lipoxygenase expressed in Escherichia coli MV1190 assessed as suppression of CaCl2/arachidonic acid-induced product formation

Activity [1] | Activity [2] | IC50 [3] [nM] | Activity [4] [%] | Activity [5] [%] | IC50 [6] [nM] | SMILES
inactive | inactive | – | – | – | – | CC(Sc1nc(Cl)cc(Nc2ccc3ncccc3c2)n1)C(=O)O (configuration not stated)
52.7% | 3.5% | 1200 | – | – | – | CCOC(=O)C(Sc1nc(Cl)cc(Nc2ccc3ncccc3c2)n1)c1ccccc1 (configuration not stated)
91.4% | 10.7% | – | 72.6 | 93.7 | – | CCCCCCC(Sc1nc(Cl)cc(Oc2ccc3ncccc3c2)n1)C(=O)O (configuration not stated)
84.9% | 30.5% | – | – | – | – | CCCCCCC(Sc1nc(Cl)cc(Nc2cccc(C)c2C)n1)C(=O)OCC (configuration not stated)
86.3% | 12.3% | 2600 | – | – | – | CCOC(=O)CSc1nc(Cl)cc(Nc2ccc3ncccc3c2)n1
51.8% | 1.6% | 1100 | – | – | – | CCCCC(Sc1nc(Cl)cc(Nc2ccc3ncccc3c2)n1)C(=O)OCC (configuration not stated)
inactive | inactive | – | – | – | – | Cc1cccc(Nc2cc(Cl)nc(SCC(=O)O)n2)c1C
67.4% | 4.5% | 1700 | 59.2 | 79.1 | – | CCCCCCC(Sc1nc(Cl)cc(Oc2ccc3ncccc3c2)n1)C(=O)OCC (configuration not stated)
inactive | 77.6% | – | – | – | – | CCOC(=O)CSc1nc(Cl)cc(Oc2ccc3ncccc3c2)n1
inactive | 50% | – | – | – | – | CCCCC(Sc1nc(Cl)cc(Nc2ccc3ncccc3c2)n1)C(=O)O (configuration not stated)
inactive | inactive | – | – | – | – | Cc1cccc(Nc2cc(Cl)nc(SC(C(=O)O)c3ccccc3)n2)c1C (configuration not stated)
87.6% | 26.7% | – | 51 | 95.6 | 31000 | CCCCCCC(Sc1nc(Cl)cc(NCc2ccc3ncccc3c2)n1)C(=O)O (configuration not stated)
3.3% | – | – | – | 10.8 | – | CC(=O)N(O)C/C=C/c1cccc(Oc2ccccc2)c1
80% | 3.9% | – | – | – | – | CCOC(=O)CSc1nc(Cl)cc(OCc2ccc3ncccc3c2)n1
inactive | inactive | – | – | – | – | Cc1cccc(Nc2cc(Cl)nc(SC(C)C(=O)O)n2)c1C (configuration not stated)
64.3% | 28.9% | 4100 | – | – | – | CCCCCCC(Sc1nc(Cl)cc(Nc2cccc(C)c2C)n1)C(=O)O (configuration not stated)
76.9% | 77.7% | – | – | – | – | CCOC(=O)CSc1nc(Cl)cc(Nc2cccc(C)c2C)n1
27.9% | 4% | 600 | 43.8 | 68.2 | 19000 | CCCCCCC(Sc1nc(Cl)cc(Nc2ccc3ncccc3c2)n1)C(=O)OCC (configuration not stated)
71.1% | 14.5% | 3900 | – | – | – | O=C(O)CSc1nc(Cl)cc(Nc2cccc3c2CCC3)n1
inactive | 69.1% | – | – | – | – | O=C(O)C(Sc1nc(Cl)cc(Nc2ccc3ncccc3c2)n1)c1ccccc1 (configuration not stated)
inactive | 22.8% | – | – | – | – | CCOC(=O)C(C)Sc1nc(Cl)cc(Nc2cccc(C)c2C)n1 (configuration not stated)
inactive | 12% | – | – | – | – | CCOC(=O)C(C)Sc1nc(Cl)cc(Nc2ccc3ncccc3c2)n1 (configuration not stated)
inactive | inactive | – | – | – | – | O=C(O)CSc1nc(Cl)cc(Oc2ccc3ncccc3c2)n1
57.4% | 11.4% | 1400 | 56 | 70.7 | 37000 | CCCCCCC(Sc1nc(Cl)cc(NCc2ccc3ncccc3c2)n1)C(=O)OCC (configuration not stated)
53.1% | 18.7% | 1800 | – | – | – | CCOC(=O)C(Sc1nc(Cl)cc(Nc2cccc(C)c2C)n1)c1ccccc1 (configuration not stated)
inactive | inactive | – | – | – | – | O=C(O)CSc1nc(Cl)cc(Nc2ccc3ncccc3c2)n1
65.2% | 8.9% | 3200 | – | – | – | CCOC(=O)CSc1nc(Cl)cc(Nc2cccc3c2CCC3)n1
inactive | 20.1% | – | 52.7 | 95.4 | 34000 | CCCCCCC(Sc1nc(Cl)cc(Nc2ccc3ncccc3c2)n1)C(=O)O (configuration not stated)
